Results pooled from the literature.
FLT3 K663Q: Receptor-type tyrosine-protein kinase FLT3 (FLT3, Homo sapiens, UniProt P36888, K663Q)
FLT3 ITD: Receptor-type tyrosine-protein kinase FLT3 (FLT3, Homo sapiens, UniProt P36888, ITD)
FLT3 D835V: Receptor-type tyrosine-protein kinase FLT3 (FLT3, Homo sapiens, UniProt P36888, D835V)
FLT3 R834Q: Receptor-type tyrosine-protein kinase FLT3 (FLT3, Homo sapiens, UniProt P36888, R834Q)
FLT3: Receptor-type tyrosine-protein kinase FLT3 (FLT3, Homo sapiens, UniProt P36888)
FLT3 D835H: Receptor-type tyrosine-protein kinase FLT3 (FLT3, Homo sapiens, UniProt P36888, D835H)
FLT3 autoinhibited: Receptor-type tyrosine-protein kinase FLT3, autoinhibited (FLT3, Homo sapiens, UniProt P36888)
FLT3 N841I: Receptor-type tyrosine-protein kinase FLT3 (FLT3, Homo sapiens, UniProt P36888, N841I)

O=C(NCC1CCOCC1)c1n[nH]cc1NC(=O)c1c(F)cccc1F
remaining binding (FLT3 K663Q; binding, competition with immobilised ligand; 1 µM): 91%

O=C(NCCCN1CCOCC1)c1ccc(Nc2nccc(-c3cc4ccccc4s3)n2)cc1
remaining binding (FLT3 ITD; binding, competition with immobilised ligand; 1 µM): 50%

CN([C@@H]1CCc2c(CC(=O)O)c3cc(S(C)(=O)=O)ccc3n2C1)S(=O)(=O)c1ccc(F)cc1
remaining binding (FLT3 D835V; cell-free assay, competition with immobilised ligand; 1 µM): 99%

O=C(NCCCN1CCOCC1)c1ccc(Nc2ncc(Cl)c(-c3ccc(Cl)s3)n2)cc1
remaining binding (FLT3 R834Q; binding, competition with immobilised ligand; 1 µM): 7.4%

CS(=O)(=O)c1cc(C2(NC(=O)c3cncc4c3cnn4-c3ccc(F)cc3)CC2)ccn1
remaining binding (FLT3 D835V; cell-free assay, competition with immobilised ligand; 1 µM): 100%

N[C@@H]1CCN(c2nccc(-c3cnn4ncccc34)n2)C1
remaining binding (FLT3 R834Q; binding; 1 µM): 100%

O=C(c1ccc(Nc2ncc(Cl)c(-c3cc4ccccc4s3)n2)cc1)N1CCC(N2CCCC2)CC1
remaining binding (FLT3 K663Q; binding, competition with immobilised ligand; 1 µM): 3.4%

COc1ncc2cc3ccccc3nc2c1C#N
remaining binding (FLT3 K663Q; cell-free assay, competition with immobilised ligand; 5 µM): 97%

CN1CCN(c2ccc(Nc3nccc(-c4cccc([N+](=O)[O-])c4)n3)cc2C(F)(F)F)CC1
remaining binding (FLT3 R834Q; binding; 10 µM): 3.7%

CO[C@H]1CC[C@H](CNc2ccc(S(=O)(=O)NC(=O)c3ccc(N4CCN(CC5=C(c6ccc(Cl)cc6)CC(C)(C)CC5)CC4)cc3Oc3cnc4[nH]ccc4c3)cc2[N+](=O)[O-])CC1
remaining binding (FLT3; cell-free assay, competition with immobilised ligand; 1 µM): 100%

Cc1cnc(Nc2ccc(C(=O)N3CCC(N4CCCC4)CC3)cc2)nc1-c1cc2ccccc2s1
remaining binding (FLT3 D835V; binding, competition with immobilised ligand; 1 µM): 0.6%

CNCc1ccccc1-c1csc([C@@H](C)Nc2nc(C)nc3cc(OC)c(OC)cc23)c1
remaining binding (FLT3 ITD; cell-free assay, competition with immobilised ligand; 1 µM): 89%

COc1cnc(Nc2cccc(S(N)(=O)=O)c2)nc1N1CCN(c2ccccc2)CC1
remaining binding (FLT3 D835H; binding, competition with immobilised ligand; 1 µM): 94%

C=CC(=O)N1CCC(C(=O)NCC(=O)N2CCN(c3nc(-c4cnc(N)nc4C(F)F)nc(N4CCOCC4)n3)CC2)CC1
remaining binding (FLT3; binding, competition with immobilised ligand; 1 µM): 91%

CCN1CCN(Cc2ccc(C(=O)Nc3ccc(C)c(Oc4ccc5c(c4)CC(=O)N5)c3)cc2C(F)(F)F)CC1
remaining binding (FLT3; binding, competition with immobilised ligand; 1 µM): 41%

COc1cnc(Nc2cccc(S(N)(=O)=O)c2)nc1N1CCN(c2ccccc2)C(=O)C1
remaining binding (FLT3 autoinhibited; binding, competition with immobilised ligand; 1 µM): 100%

O=C(c1ccc(Nc2nccc(-c3cc4ccccc4s3)n2)cc1)N1CCC(N2CCCC2)CC1
remaining binding (FLT3 ITD; binding, competition with immobilised ligand; 1 µM): 46%

CC1CCCN1c1nccc(-c2cnn3ncccc23)n1 (centres unmarked)
remaining binding (FLT3 autoinhibited; binding; 1 µM): 100%

Nc1ncc2c(n1)-c1c([nH]c3ccc(C#CC4CC4)cc13)CCCC2
remaining binding (Receptor-type tyrosine-protein kinase FLT3 (FLT3, Homo sapiens, UniProt P36888, D835Y); binding, competition with immobilised ligand; 1 µM): 89%

O=C(NCc1ncc(C(F)(F)F)cc1Cl)c1ccc2c(c1)C1(CCS(=O)(=O)CC1)[C@H](C1CC1)N2S(=O)(=O)c1ccc(F)cc1
remaining binding (FLT3 D835H; cell-free assay, competition with immobilised ligand; 1 µM): 92%

CN(C)c1nccc(-c2cnn3ncccc23)n1
remaining binding (FLT3 D835H; binding; 1 µM): 100%

c1cncc(-c2cccc(Nc3nccc(NC4CCCCC4)n3)c2)c1
remaining binding (FLT3 autoinhibited; binding, competition with immobilised ligand; 10 µM): 3.6%

CO[C@@H](C)c1c(Nc2ccc([C@H](N(C)C(=O)C3CCS(=O)(=O)CC3)C(F)(F)F)cc2)cnc2cc(Cl)nn12
remaining binding (FLT3 K663Q; cell-free assay, competition with immobilised ligand; 1 µM): 100%

CNC(=O)[C@@H]1CC[C@@H](n2c(-c3ccc4cnccc4c3)nc3ccc(C(=O)NCc4cccc(C(N)=O)c4)cc32)C1
remaining binding (FLT3 D835V; binding, competition with immobilised ligand; 1 µM): 94%

O=C(c1ccc(Nc2ncc(Cl)c(-c3ccc(Cl)s3)n2)cc1)N1CCC(N2CCCC2)CC1
remaining binding (FLT3 D835V; binding, competition with immobilised ligand; 1 µM): 1.9%

C[C@@H](c1ccc(-n2cnc3c(N)ncnc32)cc1)N1CCc2nn(C)c(Cc3ccccc3)c2C1=O
remaining binding (FLT3 D835V; binding, competition with immobilised ligand; 0.1 µM): 87%

C[C@H]1CCN(c2nccc(-c3cnn4ncccc34)n2)C1
remaining binding (FLT3 R834Q; binding; 1 µM): 71%

CCC(=O)N[C@H]1CC[C@@H](C(=O)N(C)c2ccc(-c3nc4ccccc4o3)cc2)C1
remaining binding (FLT3 K663Q; cell-free assay, competition with immobilised ligand; 1 µM): 88%

CN(C)c1ncc(F)c(-c2cnn3ncccc23)n1
remaining binding (FLT3; binding; 1 µM): 100%

CCS(=O)(=O)c1cc2cc(C[C@](O)(CC(C)(C)c3ccc(F)cc3C(N)=O)C(F)(F)F)[nH]c2cn1
remaining binding (FLT3 N841I; cell-free assay, competition with immobilised ligand; 1 µM): 93%

c1cnn2ncc(-c3ccnc(N4CCC45COC5)n3)c2c1
remaining binding (FLT3 autoinhibited; binding; 1 µM): 58%

O=C(Nc1c[nH]nc1C(=O)NC1CCNCC1)c1cc(F)cc(F)c1
remaining binding (FLT3 N841I; binding, competition with immobilised ligand; 1 µM): 100%
